Data taken from ChEMBL document CHEMBL4340526, “Discovery and Mechanistic Study of Tailor-Made Quinoline Derivatives as Topoisomerase 1 Poison with Potent Anticancer Activity” (J Med Chem, 2019).
Calls of active or inactive are those of the source. The rule behind the calls is not given here.

Key:
DNA topoisomerase 1 [1] = biological target: T1, DNA topoisomerase 1 (Homo sapiens, UniProt P11387); assay: Poison activity at recombinant human TOP1 expressed in baculovirus infected Sf9 insect cells assessed as decrease in relaxed supercoiled pBS(SK+) DNA mobility measured after 30 mins by ethidium bromide staining based agarose gel electrophoresis
T1 sequence (P11387 whole entry): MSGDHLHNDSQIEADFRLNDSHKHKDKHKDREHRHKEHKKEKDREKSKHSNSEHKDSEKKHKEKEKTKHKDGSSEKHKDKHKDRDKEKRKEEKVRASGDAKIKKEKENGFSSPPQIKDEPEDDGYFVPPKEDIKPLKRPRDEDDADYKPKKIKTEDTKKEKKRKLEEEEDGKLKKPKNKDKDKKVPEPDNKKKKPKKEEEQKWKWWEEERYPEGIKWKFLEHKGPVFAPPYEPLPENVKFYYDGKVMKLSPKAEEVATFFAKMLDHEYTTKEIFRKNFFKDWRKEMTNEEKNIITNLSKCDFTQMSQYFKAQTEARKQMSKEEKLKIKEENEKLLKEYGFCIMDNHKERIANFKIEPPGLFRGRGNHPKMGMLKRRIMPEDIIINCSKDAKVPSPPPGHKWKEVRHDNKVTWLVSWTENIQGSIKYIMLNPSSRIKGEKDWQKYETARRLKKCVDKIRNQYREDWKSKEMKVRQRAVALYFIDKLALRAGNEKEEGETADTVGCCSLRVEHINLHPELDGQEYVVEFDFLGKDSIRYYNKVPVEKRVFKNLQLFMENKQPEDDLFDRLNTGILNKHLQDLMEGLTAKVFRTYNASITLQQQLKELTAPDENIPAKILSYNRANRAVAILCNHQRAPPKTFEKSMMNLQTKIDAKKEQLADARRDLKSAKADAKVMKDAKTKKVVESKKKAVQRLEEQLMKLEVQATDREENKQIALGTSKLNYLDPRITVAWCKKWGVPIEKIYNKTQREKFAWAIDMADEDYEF
How it was run: (§1)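 Top1 is recombinant human enzyme purified from baculovirus-infected Sf-9 cells. Supercoiled pBS (SK+) DNA (90 fmol) is incubated with 30 fmol Top1 (3:1 DNA:enzyme molar ratio) in relaxation buffer, with compound added simultaneously, 30 min at 37 °C. Relaxed isomers are resolved on 1% agarose and percent relaxation inhibition is quantified. Triplicate, mean ± SD.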

[2] = biological target: T2, DNA topoisomerase 1 (Homo sapiens) (UniProt P11387); assay: Poison activity at recombinant human TOP1 expressed in baculovirus infected Sf9 insect cells assessed as decrease in relaxed supercoiled pBS(SK+) DNA mobility at 100 uM measured after 30 mins by ethidium bromide staining based agarose gel electrophoresis relative to control; design: scale not given: the % may be the effect or the level left; how it was run: as §1
T2 sequence (whole entry): T1 sequence (P11387 whole entry)

[3] = Stability of the compound in human plasma assessed as parent compound remaining at […] measured after 2 hrs by LC-MS/MS analysis; assay type: ADME, cell-free; conditions: read-out: Stability
How it was run: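 Plasma is thawed, spun at 1400 RCF for 15 min at 4 °C, and supernatant used. Compound (final 1 μM, diluted from acetonitrile/water stock) is incubated in human plasma 2 h at 37 °C with gentle shaking. Aliquots at 0, 15, 30, 60 and 120 min are precipitated with acetonitrile containing internal standard and analyzed by LC–MS/MS. The 0 min reference uses heat-inactivated plasma (56 °C, 45 min). Value is mean % remaining at 2 h.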

DNA topoisomerase 1 [4] = biological target: T1, DNA topoisomerase 1; assay: Poison activity at TOP1 in human MCF7 cells assessed as decrease in relaxed supercoiled pBS(SK+) DNA mobility measured after 30 mins by ethidium bromide staining based agarose gel electrophoresis; assay type: cell-based
How it was run: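 The Top1 source is MCF7 whole-cell extract (endogenous enzyme). Extract is incubated with 0.3 μg supercoiled pBS (SK+) DNA and compound added together, 30 min at 37 °C, in relaxation buffer. Supercoiled and relaxed forms are separated on 1% agarose and percent relaxation inhibition is quantified. Triplicate, mean ± SD.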

DNA [5] = assay: Binding affinity to Escherichia coli pBS(SK+) DNA assessed as TOP1-mediated unwinding effect at 50 to 200 uM measured after 15 mins by EtBr staining based agarose gel electrophoresis method; assay type: nucleic-acid assay
How it was run: (§2)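 Relaxed pBS (SK+) substrate made by treating supercoiled plasmid with excess Top1, then proteinase K digestion at 37 °C, phenol/chloroform extraction and ethanol precipitation. Reactions hold 50 fmol relaxed DNA with compound (20, 50, 100, 200 μM) and are incubated 15 min at 37 °C. Read-out is 1% agarose gel stained with 0.5 μg/mL EtBr under UV, scoring net negative supercoiling.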

Calf thymus DNA [6] = assay: Displacement of ethidium bromide from calf thymus DNA up to 300 uM by fluorescence assay; assay type: nucleic-acid assay; conditions: Bos taurus
How it was run: (§3)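 Ethidium displacement fluorescence at 25 °C in fluorescence buffer containing 1 μM EtBr and 5 nM calf thymus DNA, with compound titrated 0–300 μM. Emission is read at 590 nm with 510 nm excitation and plotted as % EtBr bound.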

Calf thymus DNA [7] = assay: Displacement of ethidium bromide from calf thymus DNA at 50 uM by fluorescence assay; assay type: nucleic-acid assay; conditions: Bos taurus
How it was run: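 Fluorescence ethidium displacement run at 25 °C with 1 μM EtBr and 5 nM calf thymus DNA in fluorescence buffer. Test compound titrated over 0–300 μM. EtBr emission read at 590 nm with excitation at 510 nm. Result expressed as % EtBr remaining bound.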

MEF [8] = assay: Cytotoxicity against TDP1-positive MEF cells assessed as reduction in cell viability measured after 72 hrs by MTT assay; assay type: functional, cell-based; conditions: Mus musculus
How it was run: (§4)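 Cell lines are HCT116, HeLa, NIH:OVCAR-3, and primary TDP1+/+ and TDP1−/− mouse embryonic fibroblasts, each exposed to variable compound concentrations. Viability is measured by MTT. Percent inhibition at each concentration is calculated against untreated control, and IC50 is estimated from these values.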

MEF [9] = assay: Cytotoxicity against TDP1-deficient MEF cells assessed as reduction in cell viability measured after 72 hrs by MTT assay; assay type: functional, cell-based; conditions: Mus musculus; how it was run: as §4
DNA [10] = assay: Binding affinity to Escherichia coli pBS(SK+) DNA assessed as TOP1-mediated unwinding effect at 20 to 200 uM measured after 15 mins by EtBr staining based agarose gel electrophoresis method; assay type: nucleic-acid assay; how it was run: as §2
Calf thymus DNA [11] = assay: Displacement of ethidium bromide from calf thymus DNA at 200 uM by fluorescence assay; assay type: nucleic-acid assay; conditions: Bos taurus; how it was run: as §3
HCT-116 = assay: Cytotoxicity against human HCT116 cells assessed as reduction in cell viability measured after 72 hrs by MTT assay; assay type: functional, cell-based; conditions: HCT-116, 72 h; how it was run: as §4
[12] = Cytotoxicity against human NIH:OVCAR3 cells assessed as reduction in cell viability measured after 72 hrs by MTT assay; assay type: functional, cell-based; conditions: OVCAR-3, 72 h; how it was run: as §4
HEK293 = assay: Cytotoxicity against HEK293 cells assessed as reduction in cell viability measured after 72 hrs by MTT assay; assay type: cell-based; conditions: Homo sapiens, HEK293, 72 h
How it was run: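 MTT cell survival assay in HEK293 cells (from the Developmental Therapeutics Program) exposed to a range of compound concentrations. Percent inhibition of viability at each concentration calculated relative to untreated control, and IC50 estimated from these values.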

[13] = biological target: T2, DNA topoisomerase 1 (Homo sapiens); assay: Poison activity at recombinant human TOP1 expressed in baculovirus infected Sf9 insect cells assessed as decrease in relaxed supercoiled pBS(SK+) DNA mobility at 10 uM measured after 30 mins by ethidium bromide staining based agarose gel electrophoresis relative to control; design: scale not given: the % may be the effect or the level left; how it was run: as §1

Compound	IC50 (DNA topoisomerase 1 [1]) [µM]	also measured
CNc1c(-c2nnco2)cnc2ccc(-c3ccc(OC)cc3)cc12	> 10	
COc1ccc(-c2ccc3ncc(-c4nnco4)c(NCCN4CCOCC4)c3c2)cc1OC	> 10	Activity [2]: 20%
COc1ccc(-c2ccc3ncc(-c4nnco4)c(NCCN4CCOCC4)c3c2)cc1	> 10	Activity [2]: 50%
COc1ccc(-c2ccc3ncc(-c4nnc(N)o4)c(NCCCn4ccnc4)c3c2)cc1	> 10	
COc1ccc(-c2ccc3ncc(-c4nnco4)c(NCCCn4ccnc4)c3c2)c(OC)c1	> 10	
COc1ccc(-c2ccc3ncc(-c4nnco4)c(NCCCn4ccnc4)c3c2)c(C)c1	> 10	
Cc1ccc(-c2ccc3ncc(-c4nnco4)c(NCCCN4CCOCC4)c3c2)cc1	> 10	
CCOC(=O)c1cnc2ccc(-c3ccc(OC)cc3)cc2c1NCCCn1ccnc1	> 10	
COc1ccc(-c2ccc3ncc(-c4nnco4)c(NCCCN4CCOCC4)c3c2)cc1	1.79	remaining at 2 h [3]: 83.4%; IC50 (DNA topoisomerase 1 [4]): 2.51 µM
CC[C@@]1(O)C(=O)OCc2c1cc1n(c2=O)Cc2cc3ccccc3nc2-1 [CAMPTOTHECIN]		remaining at 2 h [3]: 15.7%
COc1ccc(-c2ccc3ncc(-c4nnc(C)o4)c(NCCCn4ccnc4)c3c2)cc1	> 10	
COc1ccc(-c2ccc3ncc(-c4nnc(C)o4)c(NCCN4CCOCC4)c3c2)cc1	> 10	
COc1cc([C@@H]2c3cc4c(cc3[C@@H](O[C@@H]3O[C@@H]5CO[C@@H](C)O[C@H]5[C@H](O)[C@H]3O)[C@H]3COC(=O)[C@H]23)OCO4)cc(OC)c1O		Activity (DNA [5]): inactive; Activity (Calf thymus DNA [6]): inactive
COc1ccc(-c2ccc3ncc(-c4nnco4)c(NCCCn4ccnc4)c3c2)cc1OC	> 10	
Fc1ccc(-c2ccc3ncc(-c4nnco4)c(NCCCn4ccnc4)c3c2)cc1	> 10	
COc1ccc(-c2ccc3ncc(-c4nnco4)c(NCCn4ccnc4)c3c2)cc1	> 10	
CCOC(=O)c1cnc2ccc(-c3ccc(OC)c(OC)c3)cc2c1NCCCn1ccnc1	> 10	
COc1ccc(-c2ccc3ncc(-c4nnco4)c(NCCCN4CCOCC4)c3c2)cc1OC	> 10	
COc1cc(NS(C)(=O)=O)ccc1Nc1c2ccccc2nc2ccccc12		Activity (DNA [5]): Active; Activity (Calf thymus DNA [7]): Active
COc1ccc(-c2ccc3ncc(-c4nnco4)c(NCCCn4ccnc4)c3c2)cc1		IC50 (MEF [8]): 2.91 µM; IC50 (MEF [9]): 1.02 µM; remaining at 2 h [3]: 93.3%; Activity (DNA [10]): inactive; Activity (Calf thymus DNA [11]): inactive; IC50 (HCT-116): 2.34 µM; IC50 [12]: 2.35 µM; IC50 (HEK293): 8.34 µM
c1ccc(-c2ccc3ncc(-c4nnco4)c(NCCCn4ccnc4)c3c2)cc1	> 10	Activity [13]: 40%
Oc1ccc(-c2ccc3ncc(-c4nnco4)c(NCCCn4ccnc4)c3c2)cc1	> 10	
COc1ccc(-c2ccc3ncc(-c4nnc(C)o4)c(NCCN4CCOCC4)c3c2)cc1OC	> 10	
COc1ccccc1-c1ccc2ncc(-c3nnco3)c(NCCCn3ccnc3)c2c1	> 10	
N#Cc1ccc(-c2ccc3ncc(-c4nnco4)c(NCCCn4ccnc4)c3c2)cc1	> 10	
